Format in all cases: functional, cell-based
Assay [1] has as its system PC-3. As to the kind of experiment: Cytotoxicity against human PC-3 cells assessed as reduction in cell viability preincubated for 48 hrs and measured after 4 hrs by MTT assay.
The subject of assay [2] is MGC-803. Put plainly: Cytotoxicity against human MGC-803 cells expressing mutant type p53 assessed as reduction in cell viability preincubated for 48 hrs and measured after 4 hrs by MTT assay.
Assay [3] relates to DU-145. Put plainly: Cytotoxicity against human DU145 cells expressing mutant type p53 assessed as reduction in cell viability preincubated for 48 hrs and measured after 4 hrs by MTT assay. The essentials: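 MTT assay. Cells grown in DMEM (T24, MGC-803, A549, HL-7702), RPMI-1640 (DU145) or DMEM-F12 (PC-3), each with 10% FBS. Exposed to 1.25–20 µM in medium with 1% DMSO for 48 h, then MTT for 4 h. Formazan dissolved in DMSO and read at 570 nm. Five wells per concentration; means ± SD of independent repeats.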
(Formazan colour is commonly taken as a measure of viable cells.)

Assay [4] concerns L02. Put plainly: Cytotoxicity against human HL-7702 cells expressing wild type p53 assessed as reduction in cell viability preincubated for 48 hrs and measured after 4 hrs by MTT assay.
Assay [5] relates to T-24. Put plainly: Cytotoxicity against human T-24 cells […] assessed as reduction in cell viability preincubated for 48 hrs and measured after 4 hrs by MTT assay.
Assay [6] has as its system A549. Put plainly: Cytotoxicity against human A549 cells expressing wild type p53 assessed as reduction in cell viability preincubated for 48 hrs and measured after 4 hrs by MTT assay.

Consider 31 compounds from ChEMBL document CHEMBL4680124, “2-Styryl-4-aminoquinazoline derivatives as potent DNA-cleavage, p53-activation and in vivo effective anticancer agents” (Eur J Med Chem, 2020).

The term IC50 denotes the point on the concentration scale where inhibition reaches its midpoint.

Take `CN(C)CCCNc1nc(/C=C/c2ccc([N+](=O)[O-])cc2)nc2ccccc12`: the IC50 in assay [1] was above 100 µM; in assay [2] it was 15.7 µM; in assay [3], 24.4 µM; in assay [4], 21.4 µM; in assay [5] it was 9.16 µM; in assay [6], 59.5 µM.

Regarding `CC(C)N(CCNc1nc(/C=C/c2ccc3c(c2)OCO3)nc2ccc(Cl)cc12)C(C)C`, the concentration for half-maximal inhibition (IC50) was 10.6 µM in assay [1]; 8.57 µM in assay [2]; 8.78 µM in assay [3]; above 100 µM in assay [4]; 7.46 µM in assay [5]; above 100 µM in assay [6].

Regarding `CN(C)CCCNc1nc(/C=C/c2ccc3c(c2)OCO3)nc2ccccc12`, the IC50 in assay [1] was above 100 µM; in assay [2], 14 µM; in assay [3] it was 25.4 µM; in assay [4], 14.5 µM; in assay [5] it was 8.81 µM; in assay [6], above 100 µM.

For the compound `COc1ccc(/C=C/c2nc(NCCCN(C)C)c3ccccc3n2)cc1OC`, the IC50 was above 100 µM in assay [1]; above 100 µM in assay [2]; above 100 µM in assay [3]; above 100 µM in assay [4]; 88.4 µM in assay [5]; above 100 µM in assay [6].

In the case of `C(=C\c1nc(NCCN2CCOCC2)c2ccccc2n1)/c1ccc2c(c1)OCO2`, the half-maximal inhibitory concentration (IC50) in assay [1], in assay [2], in assay [3], in assay [4], in assay [5] and in assay [6] was above 100 µM throughout.

In the case of `CCN(CC)CCCNc1nc(/C=C/c2ccc([N+](=O)[O-])cc2)nc2ccc(Cl)cc12`, the half-maximal inhibitory concentration (IC50) in assay [1] is 6.89 µM; in assay [2] it was 7.37 µM; in assay [3], 8.12 µM; in assay [4], 15 µM; in assay [5], 7.12 µM; in assay [6] it was 76.4 µM.

For the compound `CN(C)CCNc1nc(/C=C/c2ccc([N+](=O)[O-])cc2)nc2ccccc12`, the IC50 in assay [1] amounted to 51.1 µM; in assay [2] it was 14.4 µM; in assay [3], 15.7 µM; in assay [4] it was 18 µM; in assay [5] it was 8.95 µM; in assay [6], 33.9 µM.

Take `O=[N+]([O-])c1ccc(/C=C/c2nc(NCCN3CCOCC3)c3ccccc3n2)cc1`: the IC50 in assay [1], in assay [2], in assay [3], in assay [4], in assay [5] and in assay [6] was above 100 µM in each case.

Take `NCCCCNc1nc(/C=C/c2ccc([N+](=O)[O-])cc2)nc2ccc(Cl)cc12`: the IC50 in assay [1] was above 100 µM; in assay [2], 9.16 µM; in assay [3] it was above 100 µM; in assay [4] it was above 100 µM; in assay [5] it was 5.62 µM; in assay [6], 10 µM.

For `COc1ccc(/C=C/c2nc(NCCCN(C)C)c3cc(Cl)ccc3n2)cc1OC`, the IC50 in assay [1], in assay [2], in assay [3], in assay [4], in assay [5] and in assay [6] was above 100 µM in each case.

In the case of `CCN(CC)CCNc1nc(/C=C/c2ccc([N+](=O)[O-])cc2)nc2ccccc12`, the half-maximal inhibitory concentration (IC50) in assay [1] is above 100 µM; in assay [2], above 100 µM; in assay [3], above 100 µM; in assay [4], 44.5 µM; in assay [5] it was above 100 µM; in assay [6], above 100 µM.

Take `C(=C\c1nc(NCCN2CCCCC2)c2ccccc2n1)/c1ccc2c(c1)OCO2`: the 50% inhibitory concentration (IC50) in assay [1] stood at 12.2 µM; in assay [2], 10.7 µM; in assay [3], 8.53 µM; in assay [4], 9.91 µM; in assay [5], 6.38 µM; in assay [6], 39.6 µM.

With `CN(C)CCNc1nc(/C=C/c2ccc([N+](=O)[O-])cc2)nc2ccc(Cl)cc12`, the IC50 is 8.02 µM in assay [1]; 4.68 µM in assay [2]; 6.76 µM in assay [3]; 71.3 µM in assay [4]; 6.97 µM in assay [5]; above 100 µM in assay [6].

As for `COc1ccc(/C=C/c2nc(NCCN(C)C)c3ccccc3n2)cc1OC`, the IC50 in assay [1], in assay [2], in assay [3], in assay [4], in assay [5] and in assay [6] was above 100 µM throughout.

With `CCN(CC)CCCNc1nc(/C=C/c2ccc3c(c2)OCO3)nc2ccccc12`, the half-maximal inhibitory concentration (IC50) in assay [1], in assay [2], in assay [3], in assay [4], in assay [5] and in assay [6] was above 100 µM each time.

In the case of `COc1ccc(/C=C/c2nc(NCCN3CCCCC3)c3cc(Cl)ccc3n2)cc1OC`, the 50% inhibitory concentration (IC50) in assay [1] was 21.2 µM; in assay [2], 13.5 µM; in assay [3] it was 17.2 µM; in assay [4], 13.9 µM; in assay [5] it was 7.64 µM; in assay [6], above 100 µM.

Turning to `COc1ccc(/C=C/c2nc(NCCN3CCCCC3)c3ccccc3n2)cc1OC`, the IC50 in assay [1] came out at 78.5 µM; in assay [2] it was 33.2 µM; in assay [3], 71.6 µM; in assay [4], 19.8 µM; in assay [5], 10.5 µM; in assay [6] it was 82.7 µM.

As to `CCN(CC)CCNc1nc(/C=C/c2ccc(OC)c(OC)c2)nc2ccccc12`, the concentration for half-maximal inhibition (IC50) in assay [1] was 50.3 µM; in assay [2], above 100 µM; in assay [3], 31.4 µM; in assay [4], above 100 µM; in assay [5], 30.2 µM; in assay [6] it was above 100 µM.

For the compound `COc1ccc(/C=C/c2nc(NCCCCN)c3ccccc3n2)cc1OC`, the concentration for half-maximal inhibition (IC50) was above 100 µM in assay [1]; 70.5 µM in assay [2]; above 100 µM in assay [3]; above 100 µM in assay [4]; 30.9 µM in assay [5]; above 100 µM in assay [6].

As to `Clc1ccc2nc(/C=C/c3ccc4c(c3)OCO4)nc(NCCN3CCOCC3)c2c1`, the IC50 was above 100 µM in assay [1]; above 100 µM in assay [2]; above 100 µM in assay [3]; above 100 µM in assay [4]; 38.3 µM in assay [5]; above 100 µM in assay [6].

Take `CCN(CC)CCNc1nc(/C=C/c2ccc(OC)c(OC)c2)nc2ccc(Cl)cc12`: the IC50 in assay [1] is above 100 µM; in assay [2] it was 16.8 µM; in assay [3], above 100 µM; in assay [4], 91.2 µM; in assay [5] it was 12.2 µM; in assay [6] it was above 100 µM.

Regarding `O=[N+]([O-])c1ccc(/C=C/c2nc(NCCN3CCCCC3)c3cc(Cl)ccc3n2)cc1`, the half-maximal inhibitory concentration (IC50) was above 100 µM in assay [1]; 20 µM in assay [2]; above 100 µM in assay [3]; above 100 µM in assay [4]; 34.3 µM in assay [5]; 41.1 µM in assay [6].

Consider `CC(C)N(CCNc1nc(/C=C/c2ccc([N+](=O)[O-])cc2)nc2ccccc12)C(C)C`, for which the IC50 is above 100 µM in assay [1]; 29.1 µM in assay [2]; above 100 µM in assay [3]; 8.96 µM in assay [4]; 14.2 µM in assay [5]; above 100 µM in assay [6].

For the compound `CCN(CC)CCCNc1nc(/C=C/c2ccc3c(c2)OCO3)nc2ccc(Cl)cc12`, the IC50 in assay [1] is above 100 µM; in assay [2], 12.9 µM; in assay [3], above 100 µM; in assay [4] it was above 100 µM; in assay [5] it was 9.74 µM; in assay [6], above 100 µM.

For the compound `O=[N+]([O-])c1ccc(/C=C/c2nc(NCCN3CCCCC3)c3ccccc3n2)cc1`, the IC50 in assay [1] is 25.6 µM; in assay [2] it was 27.6 µM; in assay [3], above 100 µM; in assay [4], above 100 µM; in assay [5] it was 36.2 µM; in assay [6] it was 28.2 µM.

For the compound `CCN(CC)CCCNc1nc(/C=C/c2ccc(OC)c(OC)c2)nc2ccccc12`, the IC50 in assay [1], in assay [2], in assay [3], in assay [4], in assay [5] and in assay [6] was above 100 µM each time.

Turning to `CN(C)CCCNc1nc(/C=C/c2ccc([N+](=O)[O-])cc2)nc2ccc(Cl)cc12`, the half-maximal inhibitory concentration (IC50) in assay [1] was 5.32 µM; in assay [2], 6.67 µM; in assay [3], 8.49 µM; in assay [4], above 100 µM; in assay [5], 7.42 µM; in assay [6] it was 15.8 µM.

Regarding `CN(C)CCCNc1nc(/C=C/c2ccc3c(c2)OCO3)nc2ccc(Cl)cc12`, the IC50 is above 100 µM in assay [1]; 17.2 µM in assay [2]; above 100 µM in assay [3]; above 100 µM in assay [4]; 8.12 µM in assay [5]; above 100 µM in assay [6].

Turning to `CCN(CC)CCNc1nc(/C=C/c2ccc([N+](=O)[O-])cc2)nc2ccc(Cl)cc12`, the IC50 was above 100 µM in assay [1]; 7.12 µM in assay [2]; 12.4 µM in assay [3]; above 100 µM in assay [4]; 11 µM in assay [5]; above 100 µM in assay [6].

Consider `COc1ccc(/C=C/c2nc(NCCN(C(C)C)C(C)C)c3ccccc3n2)cc1OC`, for which the IC50 was 20.3 µM in assay [1]; 15.5 µM in assay [2]; 15 µM in assay [3]; above 100 µM in assay [4]; 6.5 µM in assay [5]; 38.8 µM in assay [6].

In the case of `CCN(CC)CCNc1nc(/C=C/c2ccc3c(c2)OCO3)nc2ccc(Cl)cc12`, the half-inhibitory concentration (IC50) in assay [1] was 14.2 µM; in assay [2], 11.1 µM; in assay [3], 7.56 µM; in assay [4], 15.9 µM; in assay [5] it was 8.17 µM; in assay [6] it was above 100 µM.
